The values that follow come from ChEMBL document CHEMBL1152534, “Synthesis of oxalamide and triazine derivatives as a novel class of hybrid 4-aminoquinoline with potent antiplasmodial activity” (Bioorg Med Chem, 2009).

Assay [1] has as its system Plasmodium yoelii. Briefly: Antimalarial activity against chloroquine-resistant Plasmodium yoelii N67 infected in Swiss mice (Mus musculus) assessed as inhibition of parasitaemia at 10 mg/kg, perorally administered for 4 days measured on day 4 post-infection. It is filed as functional. As to conditions: N67, 96 h, route oral. The gist of the method: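 Swiss mice were inoculated with 1 × 10⁶ P. yoelii N-67 parasitized RBC on day 0. Groups of five were dosed with chloroquine orally at 10 mg/kg once daily from day 0 to 3. Parasitaemia was read from thin blood smears on day 4, and percent suppression was calculated from the group mean against untreated controls.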

The subject of assay [2] is Plasmodium yoelii. Briefly: Antiplasmodial activity against Plasmodium yoelii infected in Swiss mice (Mus musculus) erythrocytes assessed as inhibition of beta-hematin formation after 16 hrs by fluorescence assay. It is filed as functional, organism-based. The conditions noted are these: Plasmodium yoelii, 16 h; in the assay text read “absorbance measurement at 400 nm” for “fluorescence assay”. Summed up: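 Plasma came from P. yoelii-infected mouse blood at about 50% parasitemia, collected in citrate and centrifuged. The mix held 100 mM sodium acetate pH 5.1, 50 µL plasma and 100 µM hemin substrate in 1.0 mL, run in triplicate at 37 °C for 16 h with shaking. The pellet was dissolved in Tris-HCl pH 7.4 with 2.5% SDS. Absorbance at 400 nm; IC50 by non-linear regression.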

In brackets after ≈: the same amount, converted by molar mass.

The term inhibition in vivo denotes the change of the read-out against control, counted positive when it falls. Usually IC50 stands for the concentration that inhibits the measured activity by half. Consider `CCN(CC)CCCC(C)Nc1ccnc2cc(Cl)ccc12` (configuration not stated) [CHLOROQUINE], for which the inhibition in vivo at 10 mg/kg in assay [1] is 99%. Also, the half-inhibitory concentration (IC50) in assay [2] turned out to be 4.87 µg/mL (≈ 15.2 µM).
